Test [1] has as its system C8166. The test can be described thus: Anti-HIV activity to reduce the amount of p24 in WT IIIB infected C8166 cells. The test is classed as functional, cell-based. Conditions: Homo sapiens. Put shortly:
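HIV-1 IIIB came from supernatants of persistently infected H9/IIIB cells; stock 4.5 × 10^6 CCID50/mL. Acutely infected C8166 cells (1 × 10^4/well) were incubated at 37 °C with or without compound dilutions. p24 was measured by immunoenzymatic kit. Value is the concentration reducing p24 by 90%; mean of three experiments.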

Test [2] deals with MT4. The test can be described thus: Cytotoxicity, reducing the vaiability of mock-infected cells. Conditions: Homo sapiens. The test is classed as functional.
For test [3], the system named is Human immunodeficiency virus 1. The test can be described thus: Anti-HIV activity protecting MT-4 cells from HIV-1 induced cytopathogenicity. The test is classed as functional, organism-based. Conditions: Human immunodeficiency virus 1, MT4.
The target in test [4] is Human immunodeficiency virus type 1 reverse transcriptase (Human immunodeficiency virus 1, UniProt Q72547, K103N). The test can be described thus: Activity to inhibit HIV-1 Reverse transcriptase activity in K103N. Put shortly: (§1)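 Purified recombinant RT (wt or K103N mutant) assayed for RNA-dependent DNA polymerase activity. Buffer: 50 mM Tris-HCl pH 7.8, 80 mM KCl, 6 mM MgCl2, 1 mM DTT, 0.1 mg/mL BSA. Template:primer was poly(rC)-oligo(dG)12-18 at 0.5 OD260 unit/mL, with [3H]dGTP. Incubated 30 min at 37 °C; acid-insoluble radioactivity counted on glass-fibre filters. IC50 reported as mean of two experiments.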

The target of test [5] is Human immunodeficiency virus type 1 reverse transcriptase (Human immunodeficiency virus 1, UniProt Q72547). The test can be described thus: Activity to inhibit HIV-1 Reverse transcriptase activity in WT IIIB. Put shortly:
as §1

In test [6] the test system is Human immunodeficiency virus 1. Briefly: Selectivity ratio of CC50/EC50. Type of test: functional. Put shortly: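 Ratio of CC50 (MTT viability of mock-infected MT-4 cells) to EC50 (MTT-based 50% protection of HIV-1-infected MT-4 cells from cytopathicity), both determined in parallel.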
The test system of test [7] is MT4. Briefly: Anti-HIV activity to protect MT-4 cells from HIV-1 induced cytopathogenicity by MTT method Y181C. To be noted: Homo sapiens. Type of test: functional, cell-based. Put shortly: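 Acutely infected MT-4 cells (1 × 10^4/well) exposed to serial compound dilutions, then HIV-1 (wt IIIB from H9/IIIB supernatant, or Y181C mutant NIH N119) at inoculum giving full cytopathicity by day 4; 37 °C incubation; viability read by MTT. EC50 = µM giving 50% protection from virus-induced cytopathicity; mean ± SE of three experiments.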
A general note: Protection from cytopathic effect is a common read-out in antiviral testing.

In test [8] the test system is MT-4 (Homo sapiens). The test can be described thus: Anti-HIV activity to protect MT-4 cells from cytopathogenicity induced by HIV-1 K103N-Y181C (MTT method).
Test [9] has as its system C8166. The test can be described thus: Anti-HIV activity to reduce the amount of p24 in C8166 cells infected with efavirenz resistance strain K103R, V179D, and P225H. The test is classed as functional, cell-based, Homo sapiens. Put shortly:
(§2)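 Efavirenz-resistant K103R-V179D-P225H virus came from IIIB passaged in C8166 cells with efavirenz (up to 2 µM); stock 3.0 × 10^5 CCID50/mL. Acutely infected C8166 cells (1 × 10^4/well) were incubated at 37 °C with or without compound dilutions. p24 was measured by immunoenzymatic kit. Value is the concentration giving 90% p24 reduction; mean of three experiments.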

For test [10], the system named is MT-4 (Homo sapiens). Briefly: Anti-HIV activity to protect MT-4 cells from cytopathogenicity induced by HIV-1 K103N-Y181C (MTT method). The source holds these as a separate data set.
Test [11] deals with C8166. The test can be described thus: Anti-HIV activity to reduce the amount of p24 in C8166 cells infected with efavirenz resistance strain. Type of test: functional, cell-based. Conditions: Homo sapiens. Put shortly: as §2

Structures are written as SMILES. A value given as a limit tells only on which side of the number the result lay.

In general, EC90 refers to the point of the concentration-response curve where the effect stands at 90%. A higher EC90 goes with weaker potency. The term CC50 denotes the concentration at which the toxic effect on the cells reaches its halfway point. Broadly, the EC50 is the concentration at which the effect is half-maximal. A higher EC50 goes with a need for much substance. A word on the IC50: it is the concentration that inhibits the measured activity by half. For the compound `Cc1ccc(S(=O)(=O)c2c(C(N)=O)[nH]c3ccc(Cl)cc23)cc1`, it took 10 nM to reach the 90% level in [1] (EC90). Further, in [2], the CC50 was > 200000 nM. For the same compound, the EC50 in test [3] is 3 nM; in test [7] it was 20 nM; in test [8], > 100000 nM. Moreover, the figures for the IC50 in test [4] and in [5] were > 5000 nM and 72 nM, respectively. Besides, the Selectivity index in [6] is listed as >66667.
On to `Cc1cc(C)cc(S(=O)(=O)c2c(C(N)=O)[nH]c3ccc(Cl)cc23)c1`, for which the EC90 in test [1] came out at 2 nM. In test [2], this compound came in with a CC50 of 15000 nM. Besides, the EC50 amounted to 4 nM in [3] and 650 nM in [8]. Also, the figures for the IC50 in test [4] and in [5] were > 5000 nM and 31 nM, respectively. Further, the Selectivity index in [6] is 3750.
Consider `Cc1ccccc1S(=O)(=O)c1c(C(N)=O)[nH]c2ccc(Cl)cc12`, for which the EC90 amounted to 2600 nM in test [9] and 5 nM in test [1]. In test [2], the CC50 was > 200000 nM. Moreover, the figures for the EC50 in test [3] and in [10] were 1 nM and 10000 nM, respectively. Also, the Selectivity index in test [6] was >200000.
Take `Cc1cccc(S(=O)(=O)c2c(C(N)=O)[nH]c3ccc(Cl)cc23)c1`: the EC90 in [9] is 260 nM; in [1], 5 nM. The CC50 in test [2] is > 200000 nM. For the same compound, the EC50 in [3] was determined as 1 nM; in test [7], 6 nM; in [10], 7000 nM. Also, the Selectivity index in test [6] was >200000.
In the case of `NC(=O)c1[nH]c2ccc(Cl)cc2c1S(=O)(=O)c1ccccc1` [L-737126], the EC90 in [11] stood at 900 nM; in test [1], 7 nM. The compound also displayed a CC50 in test [2] of 45000 nM. In addition, in [3], the EC50 was determined as 1 nM. In addition, the IC50 in [4] was > 5000 nM; in test [5] it was 25 nM. In addition, the Selectivity index in [6] was 45000.
As to `Cc1cc(C)cc(S(=O)(=O)c2c(C(N)=O)[nH]c3ccc(Br)cc23)c1`, in test [2], the midpoint of cytotoxicity, the CC50, lay at 18000 nM. This compound also returned an EC50 in [3] of 2 nM. The Selectivity index in test [6] came to 9000.
`Cc1ccc(S(=O)(=O)c2c(C(N)=O)[nH]c3ccc(Cl)cc23)c(C)c1`: the CC50 in test [2] came to 37000 nM. Besides, the figures for the EC50 in test [3] and in [8] were 4 nM and 10000 nM, respectively. For the same compound, the Selectivity index in test [6] came to 9250.
On to `Cc1cc(C)cc(Sc2c(C(N)=O)[nH]c3ccc(Cl)cc23)c1`, for which, in [2], the CC50 amounted to 700 nM. The compound also registered an EC50 in test [3] of 6 nM. In addition, the Selectivity index in test [6] is given as 117.
On the same counts, the results for `NC(=O)c1[nH]c2ccc(Cl)cc2c1S(=O)(=O)c1c(Cl)cccc1Cl` are 40000 nM, 100 nM and 400.

For the origin of these results see ChEMBL document CHEMBL1145983, “Novel indolyl aryl sulfones active against HIV-1 carrying NNRTI resistance mutations: synthesis and SAR studies” (J Med Chem, 2003).
